In ChEMBL document CHEMBL1268852, “Quercetin prevents unloading-derived disused muscle atrophy by attenuating the induction of ubiquitin ligases in tail-suspension mice” (J Nat Prod, 2010):
Active and inactive are the calls of the source. The rule behind the calls is not given here.

Key:
Type in all cases: functional, organism-based
Mus musculus [1] = experiment: Reduction of gastrocnemius muscle weight loss in C57BL/6 mouse tail suspension model at 2.5 pmol administered in gastrocnemius muscle qd for 10 days relative to whole body weight
Mus musculus [2] = experiment: Reduction of atrogin-1 mRNA expression in gastrocnemius muscle of C57BL/6 mouse tail suspension model at 2.5 pmol administered in gastrocnemius muscle qd for 10 days by RT-PCR analysis
Method in brief: (§1)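 Male C57BL/6 mice, 7 weeks old, injected intramuscularly in one gastrocnemius with 2.5 pmol/leg in saline/0.1% propylene glycol every 24 h; vehicle went into the contralateral leg. Tail suspension lasted 10 days and ground mice served as controls. Gastrocnemius taken 6 h after the last dose. mRNA measured by real-time PCR and given as % of the vehicle-ground level; mean ± SE, n=4.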

Mus musculus [3] = experiment: Reduction of MuRF-1 mRNA expression in gastrocnemius muscle of C57BL/6 mouse tail suspension model at 2.5 pmol administered in gastrocnemius muscle qd for 10 days by RT-PCR analysis; method in brief: as §1
Mus musculus [4] = experiment: […] of lipid peroxidation in gastrocnemius muscle of C57BL/6 mouse tail suspension model assessed as decrease of thiobarbituric acid-reactive substance level at 2.5 pmol administered in gastrocnemius muscle qd for 10 days by RT-PCR analysis
Method in brief: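 Male C57BL/6 mice, 7 weeks old. Compound in 0.9% saline with 0.1% propylene glycol, 2.5 pmol/leg (50 µL) injected into one gastrocnemius and vehicle into the other, given every 24 h. Tail suspension began 24 h after the first dose and lasted 10 days; ground mice served as controls. Muscle taken 6 h after the day-10 dose. TBARS measured by fluorescence ([…]) against a tetraethoxypropane standard; n=4, two-way ANOVA.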

SMILES	Activity (Mus musculus [1])	Activity (Mus musculus [2])	Activity (Mus musculus [3])	Activity (Mus musculus [4])
O=c1c(O)c(-c2ccc(O)c(O)c2)oc2cc(O)cc(O)c12	Active	Active	Active	Active
CC(=O)N[C@@H](CS)C(=O)O	Active			Active
O=c1cc(-c2ccccc2)oc2ccccc12		inactive	inactive	inactive
